Shown are actives, neighbours in structure and some others; about 1.6% of the full set was active somewhere.
TLR4 MyD88 comp = TLR4-MyD88 interaction inhibition in cells; inhibition, % at 8.4 µM; 200,000 tested, 0.18% active; HeLa CL3-4 TLR4/MyD88 BLA complementation, FRET ratio; AID 861; in the data active = inhibition above about 25%;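 note: 0% = vehicle and 100% = reference inhibitor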
Target sequence (O00206 whole entry, looked up): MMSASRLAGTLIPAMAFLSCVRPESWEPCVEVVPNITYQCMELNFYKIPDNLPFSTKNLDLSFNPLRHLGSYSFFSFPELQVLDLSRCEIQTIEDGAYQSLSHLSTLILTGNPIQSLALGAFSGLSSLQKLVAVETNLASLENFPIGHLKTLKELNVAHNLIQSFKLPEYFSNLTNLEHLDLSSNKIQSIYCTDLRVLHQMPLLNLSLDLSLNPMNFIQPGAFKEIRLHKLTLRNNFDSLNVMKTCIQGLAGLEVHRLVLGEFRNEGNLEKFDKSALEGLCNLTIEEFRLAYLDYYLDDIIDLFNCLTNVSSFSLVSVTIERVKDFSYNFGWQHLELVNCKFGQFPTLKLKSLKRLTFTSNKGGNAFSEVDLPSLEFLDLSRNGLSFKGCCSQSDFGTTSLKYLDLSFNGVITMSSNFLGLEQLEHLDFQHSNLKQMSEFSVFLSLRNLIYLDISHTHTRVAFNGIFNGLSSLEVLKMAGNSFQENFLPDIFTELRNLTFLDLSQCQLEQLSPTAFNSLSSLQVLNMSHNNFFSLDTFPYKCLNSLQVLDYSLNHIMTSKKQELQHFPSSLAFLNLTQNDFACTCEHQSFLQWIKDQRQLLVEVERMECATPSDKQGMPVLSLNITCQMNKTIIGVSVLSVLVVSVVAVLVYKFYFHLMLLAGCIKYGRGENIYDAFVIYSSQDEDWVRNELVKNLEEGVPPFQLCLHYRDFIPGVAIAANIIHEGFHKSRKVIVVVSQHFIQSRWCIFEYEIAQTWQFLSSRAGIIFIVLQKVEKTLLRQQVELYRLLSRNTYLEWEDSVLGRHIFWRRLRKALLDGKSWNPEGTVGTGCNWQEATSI
Target sequence (Q99836 whole entry, looked up): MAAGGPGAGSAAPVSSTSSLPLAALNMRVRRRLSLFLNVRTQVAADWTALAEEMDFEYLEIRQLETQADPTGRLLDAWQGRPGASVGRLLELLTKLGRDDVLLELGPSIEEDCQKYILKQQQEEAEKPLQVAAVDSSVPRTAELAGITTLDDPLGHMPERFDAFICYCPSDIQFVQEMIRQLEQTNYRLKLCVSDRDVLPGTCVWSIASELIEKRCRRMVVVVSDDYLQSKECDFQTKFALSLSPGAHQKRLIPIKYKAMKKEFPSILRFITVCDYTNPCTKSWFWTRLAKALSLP
NOD2-RIPK2 inh = inhibitors of human NOD2-RIPK2 interaction; O43353; inhibition, % at 4.98 µM; 360,000 tested, 0.38% active; CHO BLA complementation NOD2-RIPK2, CCF4 ratio; in the data active = inhibition above about 21%;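 note: 0% = vehicle only and 100% = reference blocker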
SR-BI uptake up = SR-BI HDL lipid transfer activation; AID 504775; activation, % at 12.5 µM; CHO ldlA[mSR-BI] cells, DiI-HDL uptake fluorescence, 3 h; 100 = double the neutral-control signal; 320,000 tested, 0.096% active;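 active = mean replicate activation of at least 60% and every replicate at or above 60%; inconclusive = mean or all-replicate condition met, but not both; inactive = mean below 60% and not all replicates reaching 60%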;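 note: 0% = median plate neutral-control signal and 100% = twice that signal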
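System: LDL receptor-deficient CHO ldlA cells overexpressing murine SR-BI | Timing: 3 h uptake period with compound, 37 °C | Medium: HEPES-buffered (25 mM, pH 7.4) F12 plus 0.5% BSA | Dosing: Single-point compound dose | Signal: Bottom-read fluorescence, 550/595 nm | Read-out: Retained DiI signal reflecting DiI-HDL uptake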
TLR9-MyD88 block = blocks human TLR9 binding to MyD88; AID 504734; inhibition, % at 4.98 µM; CHO BLA complementation TLR9-MyD88, CCF4 FRET ratio; 340,000 tested, 0.21% active; Q9NR96+Q99836;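 active = inhibition above the mean over all tested compounds plus 3 SD, cut at about 21% in these data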;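 note: 0% = DMSO only wells and 100% = clavulanate BLA inhibitor control wells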
Hep lipid drop = modulators of hepatic lipid droplet formation. 240,000 tested, 0.4% active. inhibition, % at 6.5 µM. AML12 mouse hepatocytes, oleate lipid droplets, BODIPY imaging;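 active = lipid droplet intensity inhibited by at least 50%, with more than 500 cells counted; inconclusive = wells with under 300 cells, treated as cytotoxic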
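Assay system: AML12 mouse liver cells | Compound: 6.5 µM single-point dosing | Schedule: Overnight exposure | Technique: Fluorescence imaging, 20x objective, two fields per well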
SR-BI DiI inh = inhibitors of mouse SR-BI mediated HDL lipid uptake | Q61009 | ldlA[mSR-BI] CHO cells, DiI-HDL uptake fluorescence, 3 h | inhibition, % at 12.5 µM | 320,000 tested, 0.96% active | AID 488896;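 active = mean replicate inhibition of at least 70% and a set share of replicates each scoring 70 or more; inconclusive = meets just one of the two criteria; inactive = fails both criteria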;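 note: 0% = median of neutral control wells and 100% = median of positive control wells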
DiI quench = DiI fluorescence quenching in cell-free counter-screen; shares compounds with SR-BI DiI inh; cell-free DiI-HDL fluorescence quenching, 30 min; AC50, µM (series often up to 35 µM), without a hit: top-dose activity change, negative = quenching; 470 tested, 20% active;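 active = quenching, a falling signal, with AC50 below a set limit tied to the top valid dose, actives reach about 32 µM in these data; inconclusive = no clear call, values can overlap the other calls; inactive = rising signal, and the rest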
The depositor's hits bear a star; u = inconclusive; x = no result given.

SMILES	TLR4 MyD88 comp	NOD2-RIPK2 inh	SR-BI uptake up	TLR9-MyD88 block	Hep lipid drop	SR-BI DiI inh	DiI quench
CC(C)(C)C(=O)NC1CC2CCCC(C1)N2C(=O)Nc1ccccc1 (stereo unspecified)	x	-0.4	5.3	1.4	-12.3	-5.3	x
COc1cccc2c1C1COC3C4CC(C(=O)O)C(C(C2)N13)N4C (stereo unspecified)	x	6.3	24.2	-15.5	x	-24.2	x
CC1CCCCC1NC(=O)C1CCN(C(=O)c2sccc2-n2cccc2)CC1 (stereo unspecified)	5.1	-21.8	-44.3	-1.9	-2.9	44.3	-1.9%
CC(=O)c1c(C(C)=O)c(C)n(-c2ccc(C)c(NC(=O)c3ccccc3Cl)c2)c1C	-2.7	-5.1	-78.5	-4.0	x	78.5*	5.3%
CN(Cc1cc(Cl)cc(Cl)c1O)Cc1c(O)ccc2ccccc12	x	-9.0	-102.6	1.9	x	102.6*	1.86µM*
O=C(NCC1CCCO1)c1ccc2c(c1)N(Cc1ccc(F)cc1Cl)C(=O)CS2 (stereo unspecified)	x	-4.0	2.3	-1.1	17.1	-2.3	-2.5%
c1ccc(CCNc2nc(-c3ccncc3)nc3ccccc23)cc1	x	-14.8	-72.5	x	7.3	u	2.5%
Cc1onc(-c2c(Cl)cccc2Cl)c1C(=O)Nc1nccs1	x	2.7	9.0	3.9	-2.6	-9.0	x
CC(=O)Nc1ccc(NC(=O)c2cc(C3CC3)nc3c2cnn3C(C)C)cc1	x	-8.8	-74.6	1.4	x	u	x
Cc1nn(Cc2ccccc2)c(C)c1NC(=O)c1cc2nc(-c3ccco3)cc(C(F)(F)F)n2n1	-9.1	3.3	-82.8	-4.5	-8.7	82.8*	-7.3%
CC(=O)Oc1ccc(C(=O)Cc2ccc3ccccc3n2)c(O)c1C	-2.4	-2.4	-71.0	13.0	24.5	u	-2.7%
Cc1cc(SC(C)C(=O)Nc2ncc(Cl)cc2Cl)nc2ccccc12 (stereo unspecified)	-10.6	3.4	-72.5	-6.1	x	72.5*	-0.5%
CCOC(=O)N1CCC(NC(=O)c2ccc3c(c2)N(Cc2ccc(F)cc2)CCS3)CC1	-12.0	-2.8	-72.4	4.4	6.0	72.3*	-11.1%
O=C(Nc1ccccc1)c1ccc2c(c1)CCN2S(=O)(=O)c1ccccc1	x	8.1	-75.9	8.6	8.7	75.9*	-1.4%
CCOC(=O)C1CCCN(S(=O)(=O)NC[C@H]2O[C@@H](n3cnc4c(N)ncnc43)[C@H](O)[C@@H]2O)C1 (stereo partly specified)	x	-1.2	-80.6	-9.6	x	80.6*	2.8%
COc1ccc(OC)c(CCNC(=O)c2ccc3c(c2)N(Cc2ccccc2)CCS3)c1	x	-4.3	-75.5	-8.1	-8.0	75.5*	-4.1%
COC(=O)C1=C(O)/C(=C\c2ccc(O)c(OC)c2)N=C1C	-2.1	-9.0	3.8	3.4	16.6	-3.8	x
Cc1ccccc1C(=O)Nc1cc(NC(=O)c2ccccc2C)cc(C(=O)O)c1	x	-6.5	11.4	1.3	0.0	-11.4	-2.5%
Cc1ccc(C)c(N2CCN(C(=O)c3ccc(N4CCOCC4)c([N+](=O)[O-])c3)CC2)c1	x	0.9	-30.5	0.5	2.5	30.6	x
COc1ccc(-c2cc(C(F)(F)F)nc(SCCC(=O)N3CCN4CCCC4C3)n2)cc1 (stereo unspecified)	-6.5	-3.2	-72.9	-2.5	-3.2	u	-2.7%
O=C(CN1CCN(CC(=O)Nc2ccc3c(c2)OC2(CCCCC2)O3)CC1)Nc1cccc(F)c1	x	-7.5	-67.5	0.1	x	67.5	-10.4%
CCCCC(=O)Nc1cccc(NC(=O)c2ccccc2Br)c1	-10.0	-3.9	-73.7	2.6	-13.2	73.7*	5.8%
CCC(C)NC(=O)Cn1cc(S(=O)(=O)N2CCN(c3ccccc3F)CC2)c2ccccc2c1=O (stereo unspecified)	3.9	-1.9	-86.5	2.9	-3.4	86.5*	3.7%
CCN(CC)C(=O)c1cccc(NC(=O)c2cc(C3CC3)nc3c2cnn3C(C)C)c1	x	-0.6	-78.5	-4.7	x	78.5*	5.9%
COCc1cc(CN2CCN(CCc3ccccc3)C(CCO)C2)ccc1OC (stereo unspecified)	x	-9.8	10.2	-4.1	1.7	-10.2	x
SMILES	TLR4 MyD88 comp	NOD2-RIPK2 inh	SR-BI uptake up	TLR9-MyD88 block	Hep lipid drop	SR-BI DiI inh	DiI quench
CC(=NO)c1ccc2c(c1)Cc1cc([N+](=O)[O-])ccc1-2	x	-3.9	-19.3	-1.8	x	19.3	x
CS(=O)(=O)N1CCc2cc(C(=O)Nc3cccc([N+](=O)[O-])c3)ccc21	x	-8.0	-68.2	-10.4	-4.6	68.2	-13.1%
Cc1sc(NC(=O)c2cccc([N+](=O)[O-])c2)c(C(N)=O)c1-c1ccc(C(C)(C)C)cc1	-2.0	-2.8	-77.1	0.2	-25.9	77.1*	-4.9%
O=C(NC1CCCCC1)C(=O)c1c[nH]c2ccccc12	x	-2.2	-19.0	-5.5	8.1	19.0	x
COCCNC(=O)c1ccc(CS(=O)(=O)c2cccc(C(F)(F)F)c2)o1	x	-5.0	-74.5	-4.0	-1.3	74.5*	9.2%
Cc1ccc(S(=O)(=O)N2CCC(C(=O)NNC(=O)c3cccnc3)CC2)cc1	-6.5	2.0	4.5	0.7	-1.7	-4.5	-0.7%
Cc1c(Cl)cccc1S(=O)(=O)N1CCC(C(=O)NNC(=O)C2CC2)CC1	-3.9	-4.6	-44.6	-0.3	0.6	44.6	-0.7%
COc1ccc(-c2nn(CCC#N)cc2C=C(C#N)C#N)cc1	x	-10.2	6.5	-0.6	5.2	-6.5	x
Cc1c(C(=O)CN2CCCC(C)(C)C2)c2ccccc2n1C	x	7.5	-75.8	-5.5	-5.4	75.8*	-1.0%
COc1ccc(N2C(=O)CS/C2=N\C(=S)Nc2ccccc2)cc1	x	0.8	-29.6	-5.5	-27.5	29.6	x
COc1ccc(NC(=O)c2ccc3c(c2)CCN3S(=O)(=O)c2ccccc2)cc1	x	-13.0	-81.0	-3.3	-6.4	81.0*	-3.2%
CC(C)C(OC(=O)CN1C(=O)c2ccccc2C1=O)C(=O)NC1CCCC1 (stereo unspecified)	x	-3.1	x	-11.7	3.7	x	x
Cc1ccc(S(=O)(=O)N(C(=O)c2ccncc2)c2ccc(OC(=O)c3ccncc3)c3ccccc23)c(C)c1	1.9	16.6	17.5	11.7	-2.4	-17.5	x
O=C(Nc1ccccc1)C1=C(O)CC(c2ccoc2)CC1=Nc1ccccc1 (stereo unspecified)	-18.6	-1.4	-72.4	-7.5	-1.8	u	-9.9%
Cn1nc(-c2ccc(Cl)cc2)c2cc(C(=O)NCCCN3CCOCC3)sc21	6.4	7.2	-72.2	-2.0	x	72.2*	0.7%
CC[C@]12c3[nH]c4cc(-c5ccco5)ccc4c3CCN1C(=O)[C@@H](CC(=O)NCc1ccc(OC)c(OC)c1)C[C@@H]2C(=O)N1CCN(C(=O)c2ccco2)CC1	x	-12.3	-74.8	0.2	x	74.8*	-12.7%
Cc1nn(Cc2c(Cl)cccc2Cl)c(C)c1NC(=O)CCCn1nc([N+](=O)[O-])c(Cl)c1C	-1.6	6.9	-80.1	1.8	-7.0	80.1*	-6.6%
COc1ccc(N2CC(C(=O)NCCc3ccc(Cl)cc3)CC2=O)c(OC)c1 (stereo unspecified)	x	6.6	-79.2	0.7	x	79.2*	-7.9%
COc1ccc2sc(-c3ccc(S(C)(=O)=O)cc3)c(C#CCO)c2c1	x	5.3	-66.2	0.5	x	66.2	x

Screens as filed in PubChem BioAssay.
